“And” between values parts separate entries of the source, which are not always exact repeats. Equal entries are not always repeated.
Experiments:
[1] = system: Mus musculus; assay: In vivo evaluation of percent increase in life span (ILS) against P388 lymphocytic leukemia in infected CD2F1 male mice and at 3 dose mg/kg; type: functional
Outline: (§1)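 P388 lymphocytic leukemia (10⁶ cells) transplanted into male CD2F1 (CDF1) mice, with intraperitoneal treatment once daily for 9 days following the day of transplantation. Groups of 6. Survival days of treated (T) and control (C) mice were compared, and %ILS was calculated as [(T−C)/C]100.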

[2] = system: Mus musculus; assay: In vivo evaluation of percent increase in life span (ILS) against P388 lymphocytic leukemia in infected CD2F1 male mice and at 6 dose mg/kg; type: functional; outline: as §1
[3] = system: Mus musculus; assay: In vivo evaluation of 30 day survival against P388 lymphocytic leukemia in CD2F1 male mice at dose mg/kg; out of 6 mice; type: functional
Outline: (§2)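 CD2F1 (CDF1) male mice transplanted with 10⁶ P388 lymphocytic leukemia cells, then dosed intraperitoneally once daily for 9 days starting after the day of transplantation. Groups of 6 mice. Read-out is the number of mice alive at 30 days over the total per group.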

[4] = system: Mus musculus; assay: In vivo evaluation of percent increase in life span (ILS) against P388 lymphocytic leukemia in infected CD2F1 male mice and at 15 dose mg/kg; type: functional; outline: as §1
[5] = system: Mus musculus; assay: (§3) In vivo evaluation of 30 day survival against P388 lymphocytic leukemia in CD2F1 male mice at dose 15 mg/kg; out of 6 mice; type: functional; outline: as §2
[6] = system: Mus musculus; assay: In vivo evaluation of percent increase in life span (ILS) against P388 lymphocytic leukemia in infected CD2F1 male mice and at 10 dose mg/kg; type: functional; outline: as §1
[7] = system: Mus musculus; assay: In vivo evaluation of 30 day survival against P388 lymphocytic leukemia in CD2F1 male mice at dose 10 mg/kg; out of 6 mice; type: functional; outline: as §2
[8] = system: Mus musculus; assay: (§4) In vivo evaluation of percent increase in life span (ILS) against P388 lymphocytic leukemia in infected CD2F1 male mice and at 80 dose mg/kg; type: functional; outline: as §1
[9] = system: Mus musculus; assay: (§5) In vivo evaluation of 30 day survival against P388 lymphocytic leukemia in CD2F1 male mice at dose 160 mg/kg; out of 6 mice; type: functional; outline: as §2
[10] = system: Mus musculus; assay: (§6) In vivo evaluation of 30 day survival against P388 lymphocytic leukemia in CD2F1 male mice at dose 80 mg/kg; out of 6 mice; type: functional; outline: as §2
[11] = system: Mus musculus; assay: In vivo evaluation of percent increase in life span (ILS) against P388 lymphocytic leukemia in infected CD2F1 male mice and at 160 dose mg/kg; type: functional; outline: as §1
[12] = system: Mus musculus; assay: as §6; type: functional, organism-based; parameters: dose 80 mg/kg; outline: as §2
[13] = system: Mus musculus; assay: as §5; type: functional, organism-based; parameters: dose 160 mg/kg; outline: as §2
[14] = system: Mus musculus; assay: as §4; type: functional, organism-based; outline: as §1
[15] = system: Mus musculus; assay: In vivo evaluation of percent increase in life span (ILS) against P388 lymphocytic leukemia in infected CD2F1 male mice and at 40 dose mg/kg; type: functional; outline: as §1
[16] = system: Mus musculus; assay: (§7) In vivo evaluation of 30 day survival against P388 lymphocytic leukemia in CD2F1 male mice at dose 20 mg/kg; out of 6 mice; type: functional; outline: as §2
[17] = system: Mus musculus; assay: (§8) In vivo evaluation of 30 day survival against P388 lymphocytic leukemia in CD2F1 male mice at dose 40 mg/kg; out of 6 mice; type: functional, organism-based; parameters: dose 40 mg/kg; outline: as §2
[18] = system: Mus musculus; assay: as §3; type: functional; outline: as §2; remark: listed apart in the source
[19] = system: Mus musculus; assay: as §7; type: functional, organism-based; parameters: dose 20 mg/kg; outline: as §2
[20] = system: Mus musculus; assay: In vivo evaluation of percent increase in life span (ILS) against P388 lymphocytic leukemia in infected CD2F1 male mice and at 30 dose mg/kg; type: functional; outline: as §1
[21] = system: Mus musculus; assay: In vivo evaluation of percent increase in life span (ILS) against P388 lymphocytic leukemia in infected CD2F1 male mice and at dose mg/kg; type: functional; outline: as §1
[22] = system: Mus musculus; assay: In vivo evaluation of percent increase in life span (ILS) against P388 lymphocytic leukemia in infected CD2F1 male mice and at dose; type: functional; outline: as §1
[23] = system: Mus musculus; assay: In vivo evaluation of 30 day survival against P388 lymphocytic leukemia in CD2F1 male mice at dose 30 mg/kg; out of 6 mice; type: functional; outline: as §2
[24] = system: Mus musculus; assay: In vivo evaluation of percent increase in life span (ILS) against P388 lymphocytic leukemia in infected CD2F1 male mice and at 12 dose mg/kg; type: functional; outline: as §1
[25] = system: Mus musculus; assay: In vivo evaluation of 30 day survival against P388 lymphocytic leukemia in CD2F1 male mice at dose 12 mg/kg; out of 6 mice; type: functional; outline: as §2
[26] = system: Mus musculus; assay: In vivo evaluation of 30 day survival against P388 lymphocytic leukemia in CD2F1 male mice at dose 6 mg/kg; out of 6 mice; type: functional; outline: as §2
[27] = system: Mus musculus; assay: as §8; type: functional; outline: as §2
[28] = system: Mus musculus; assay: In vivo evaluation of 30 day survival against P388 lymphocytic leukemia in CD2F1 male mice at dose 25 mg/kg; out of 6 mice; type: functional; outline: as §2
[29] = system: Mus musculus; assay: In vivo evaluation of percent increase in life span (ILS) against P388 lymphocytic leukemia in infected CD2F1 male mice and at 20 dose mg/kg; type: functional; outline: as §1
[30] = system: Mus musculus; assay: In vivo evaluation of percent increase in life span (ILS) against P388 lymphocytic leukemia in infected CD2F1 male mice and at 25 dose mg/kg; type: functional; outline: as §1
[31] = system: Mus musculus; assay: as §7; type: functional; outline: as §2; remark: listed apart in the source
[32] = system: Mus musculus; assay: In vivo evaluation of 30 day survival against P388 lymphocytic leukemia in CD2F1 male mice at dose 7.5 mg/kg; out of 6 mice; type: functional; outline: as §2

SMILES: S=P(N1CC1)(N1CC1)N1CC1 [THIOTEPA]
- ILS [1]: 83%
- ILS [2]: 141%
- 30 day survival / total [3]: 0

SMILES: CC1(C)CC(NP(=S)(N2CC2)N2CC2)CC(C)(C)N1O
- ILS [4]: 34%
- 30 day survival / total [5]: 0
- ILS [6]: 25%
- 30 day survival / total [7]: 0

SMILES: CC1(C)CC(OP(=S)(NCCCl)NCCCl)CC(C)(C)N1O
- ILS [8]: 15%
- 30 day survival / total [9]: 0
- 30 day survival / total [10]: 0
- ILS [11]: 33%

SMILES: CC1(C)CC(OP(=S)(NCCCl)NCCCl)CC(C)(C)N1[O]
- 30 day survival / total [12]: 0
- 30 day survival / total [13]: 0
- ILS [14]: 30%
- ILS [15]: 17% and 13%
- 30 day survival / total [16]: 0
- ILS [11]: 44%
- 30 day survival / total [17]: 0

SMILES: CN(C1CC(C)(C)N([O])C(C)(C)C1)P(=S)(NCCCl)N1CC1 (centres undefined)
- ILS [4]: 20%
- 30 day survival / total [18]: 0
- ILS [6]: 13%
- 30 day survival / total [19]: 0

SMILES: CC1(C)CC(OC(=O)NP(=O)(N2CC2)N2CC2)CC(C)(C)N1[O]
- ILS [4]: 42%
- ILS [20]: 81%

SMILES: CN(C1CC(C)(C)N([O])C(C)(C)C1)P(=S)(N1CC1)N1CC1
- 30 day survival / total [18]: 0
- ILS [21]: 27% and 16%
- 30 day survival / total [16]: 0

SMILES: CC1(C)CC(OP(=O)(N2CC2)N2CC2)CC(C)(C)N1[O]
- ILS [4]: 5%
- 30 day survival / total [18]: 0
- ILS [6]: 29%
- 30 day survival / total [7]: 0

SMILES: CC1(C)CC(OP(=O)(N2CC2)N2CC2)CC(C)(C)N1O
- 30 day survival / total [5]: 0
- ILS [22]: -2% and 23%
- 30 day survival / total [7]: 0

SMILES: CC1(C)CC(OC(=O)NP(=O)(N2CC2)N2CC2)CC(C)(C)N1O
- 30 day survival / total [23]: 0
- ILS [4]: 25%
- 30 day survival / total [5]: 0
- ILS [20]: 48%

SMILES: CC1(C)CC(OP(=S)(N2CC2)N2CC2)CC(C)(C)N1[O]
- ILS [4]: -8%
- ILS [24]: 103%
- 30 day survival / total [5]: 0
- ILS [2]: 45%
- 30 day survival / total [25]: 1
- 30 day survival / total [26]: 0

SMILES: CC1(C)CC(NP(=S)(N2CC2)N2CC2)CC(C)(C)N1
- 30 day survival / total [23]: 0
- ILS [20]: 41%
- 30 day survival / total [27]: 0
- ILS [15]: 88%

SMILES: CC1(C)CC(NP(=S)(N2CC2)N2CC2)CC(C)(C)N1[O]
- ILS [6]: 34%
- 30 day survival / total [28]: 0
- ILS [29]: 52%
- 30 day survival / total [7]: 0
- ILS [30]: 96%
- 30 day survival / total [31]: 0

SMILES: CN(C1CC(C)(C)NC(C)(C)C1)P(=S)(N1CC1)N1CC1
- ILS [4]: 33%
- 30 day survival / total [5]: 0
- ILS [6]: 20%
- 30 day survival / total [7]: 0

SMILES: CN(C1CC(C)(C)N(O)C(C)(C)C1)P(=S)(N1CC1)N1CC1
- 30 day survival / total [5]: 0
- ILS [29]: 4%
- 30 day survival / total [31]: 0

SMILES: CC1(C)CC(OP(=S)(N2CC2)N2CC2)CC(C)(C)N1O
- 30 day survival / total [5]: 0
- 30 day survival / total [31]: 0
- 30 day survival / total [32]: 0
